The values below come from ChEMBL document CHEMBL1142879, “Synthesis and biological evaluation of dialkylsubstituted maleic anhydrides as novel inhibitors of Cdc25 dual specificity phosphatases” (Eur J Med Chem, 2007).

The structures appear in SMILES notation.

In assay [1] the target is T1, M-phase inducer phosphatase 2 (Homo sapiens, UniProt P30305).
T1 sequence (P30305 whole entry): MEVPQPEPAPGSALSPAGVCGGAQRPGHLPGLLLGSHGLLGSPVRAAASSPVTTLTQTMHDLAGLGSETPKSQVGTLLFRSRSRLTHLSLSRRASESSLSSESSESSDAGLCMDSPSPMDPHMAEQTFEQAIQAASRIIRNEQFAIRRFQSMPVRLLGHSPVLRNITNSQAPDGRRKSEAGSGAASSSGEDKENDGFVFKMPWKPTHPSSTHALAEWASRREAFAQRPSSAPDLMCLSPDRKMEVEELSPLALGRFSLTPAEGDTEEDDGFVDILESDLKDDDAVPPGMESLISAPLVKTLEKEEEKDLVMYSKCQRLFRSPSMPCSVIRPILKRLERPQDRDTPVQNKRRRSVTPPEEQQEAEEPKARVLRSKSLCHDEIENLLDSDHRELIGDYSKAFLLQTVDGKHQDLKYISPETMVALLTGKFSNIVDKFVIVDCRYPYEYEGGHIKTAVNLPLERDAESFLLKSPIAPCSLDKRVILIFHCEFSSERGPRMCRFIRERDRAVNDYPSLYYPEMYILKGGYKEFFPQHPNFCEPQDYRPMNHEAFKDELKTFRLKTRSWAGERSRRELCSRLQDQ
The experiment in a line: Inhibition of human GST-Cdc25B expressed in Escherichia coli BL21(DE3). The gist of the method: (§1)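 GST fusion proteins (full-length Cdc25A and Cdc25C; Cdc25B catalytic domain) were expressed in E. coli grown with ampicillin and induced with IPTG at OD600 0.4–0.6 for 5 h. They were purified on glutathione-agarose. Activity was measured with p-nitrophenyl phosphate as substrate across a range of inhibitor concentrations. IC50 is the mean ± SD of at least two independent experiments, each with four determinations per concentration.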

Assay [2] is described as follows: Inhibition of horse liver alkaline phosphatase. Also on record: species or system Equus caballus. The gist of the method:
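Phosphatase activity was read with p-nitrophenyl phosphate as substrate, following a previously described method.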

In assay [3] the target is T2, M-phase inducer phosphatase 1 (Homo sapiens, UniProt P30304).
T2 sequence (P30304 whole entry): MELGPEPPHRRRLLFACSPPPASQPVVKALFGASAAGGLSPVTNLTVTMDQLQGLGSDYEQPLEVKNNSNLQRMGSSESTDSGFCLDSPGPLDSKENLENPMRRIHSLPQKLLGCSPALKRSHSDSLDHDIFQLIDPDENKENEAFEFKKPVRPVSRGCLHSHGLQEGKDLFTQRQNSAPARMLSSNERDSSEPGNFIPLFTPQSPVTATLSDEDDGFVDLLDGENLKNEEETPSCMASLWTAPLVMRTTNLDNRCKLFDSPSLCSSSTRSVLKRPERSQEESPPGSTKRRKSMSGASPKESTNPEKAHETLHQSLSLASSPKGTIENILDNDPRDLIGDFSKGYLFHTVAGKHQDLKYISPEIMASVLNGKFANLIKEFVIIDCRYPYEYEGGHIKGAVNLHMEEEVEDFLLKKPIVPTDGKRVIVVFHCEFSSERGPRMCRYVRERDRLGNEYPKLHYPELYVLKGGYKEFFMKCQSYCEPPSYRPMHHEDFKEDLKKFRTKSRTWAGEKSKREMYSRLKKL
As to the kind of experiment: Inhibition of human GST-Cdc25A expressed in Escherichia coli BL21(DE3). The gist of the method:
as §1

Assay [4] deals with T3, M-phase inducer phosphatase 3 (Homo sapiens, UniProt P30307).
T3 sequence (P30307 whole entry): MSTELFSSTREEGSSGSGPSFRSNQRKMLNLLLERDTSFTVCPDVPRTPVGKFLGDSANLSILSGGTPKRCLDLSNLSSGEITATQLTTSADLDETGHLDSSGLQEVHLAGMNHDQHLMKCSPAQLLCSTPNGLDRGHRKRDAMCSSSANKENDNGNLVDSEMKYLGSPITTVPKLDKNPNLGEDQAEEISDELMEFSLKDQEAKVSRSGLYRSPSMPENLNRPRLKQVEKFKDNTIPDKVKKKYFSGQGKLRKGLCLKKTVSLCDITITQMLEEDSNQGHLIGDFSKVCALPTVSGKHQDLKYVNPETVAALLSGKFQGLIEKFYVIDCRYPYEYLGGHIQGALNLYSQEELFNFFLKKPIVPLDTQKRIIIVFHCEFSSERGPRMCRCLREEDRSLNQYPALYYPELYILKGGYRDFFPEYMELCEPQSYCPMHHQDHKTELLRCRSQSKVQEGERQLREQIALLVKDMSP
The experiment in a line: Inhibition of human GST-Cdc25C expressed in Escherichia coli BL21(DE3). The gist of the method: as §1

As for `CCCCCCCCC1=C(CCC(=O)O)C(=O)OC1=O`, the 50% inhibitory concentration (IC50) in assay [1], in assay [2], in assay [3] and in assay [4] was more than 100 µM each time.

For the molecule `CCCCCCCC/C=C\CCCCCCCC1=C(CCC(=O)O)C(=O)OC1=O`, the IC50 in assay [1] is 6.7 µM; in assay [2] it was more than 100 µM; in assay [3] it was 4.5 µM; in assay [4] it was 8.8 µM.

`CCCCCCCCCCC1=C(CCC(=O)O)C(=O)OC1=O`: the concentration for half-maximal inhibition (IC50) was 55.2 µM in assay [1], more than 100 µM in assay [2], 44.4 µM in assay [3] and 53.9 µM in assay [4].

Regarding `CCCCCCCCCCCC1=C(CCC(=O)O)C(=O)OC1=O`, the IC50 in assay [1] is 47.7 µM; in assay [2], more than 100 µM; in assay [3], 44.3 µM; in assay [4], more than 100 µM.

As to `CCCCCCC1=C(CCC(=O)O)C(=O)OC1=O`, the IC50 in assay [1], in assay [2], in assay [3] and in assay [4] was more than 100 µM in each case.

As to `CCCCCCCCCCCCCCCCCC1=C(CCC(=O)O)C(=O)OC1=O`, the half-maximal inhibitory concentration (IC50) in assay [2] was more than 100 µM.

`CCCCCCCCCCCCCCCC1=C(CCC(=O)O)C(=O)OC1=O`: the IC50 was 7.6 µM in assay [1], more than 100 µM in assay [2], 4.7 µM in assay [3] and 8.6 µM in assay [4].

Turning to `CCCCCCCCCC1=C(CCC(=O)O)C(=O)OC1=O`, the IC50 in assay [1], in assay [2], in assay [3] and in assay [4] was more than 100 µM throughout.

Regarding `CCCCCCCCCCCCCC1=C(CCC(=O)O)C(=O)OC1=O`, the IC50 in assay [1] was 8.7 µM; in assay [2], more than 100 µM; in assay [3], 8.1 µM; in assay [4] it was 5.7 µM.

As to `CCCCCCCCCCCCCCC1=C(CCC(=O)O)C(=O)OC1=O`, the half-inhibitory concentration (IC50) in assay [1] is 11.6 µM; in assay [2], more than 100 µM; in assay [3], 6.3 µM; in assay [4] it was 12.6 µM.
